# Assay results: ChEMBL document CHEMBL1144774, “Vasorelaxing alkaloids and flavonoids from Cassytha filiformis” (J Nat Prod, 2008)
# Test system: Aorta
# Test: Vasorelaxation activity in Sprague-Dawley rat aortic assessed as inhibition of phenylephrin-induced contraction
# Type: functional, tissue-based
# Method in brief: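 Endothelium-intact aortic rings from adult male rats (280–320 g) held isometrically at 1.8 g passive tension for 60 min; endothelium confirmed by >98% relaxation to acetylcholine (3 µM). Tonic contraction to phenylephrine (0.3 µM) set as 100%. Compound added cumulatively, 0.01–100 µM, one curve per ring. IC50 taken from percent-relaxation curves; mean ± SE of n independent experiments.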
row,Structure (SMILES),IC50 [µM]
1,COC1=C[C@@]23CCN(C)[C@@H](Cc4cc(OC)c(OC)cc42)C3=CC1=O,28.9
2,COc1cc(-c2oc3cc(O)cc(O)c3c(=O)c2O[C@@H]2O[C@H](CO)[C@@H](O)[C@H](O)[C@H]2O)ccc1O,23.6
3,COc1ccc2c(c1OC)-c1c3c(c(OC)c4c1[C@H](C2)NCC4)OCO3,16.5
4,COC1=C[C@@]23CCN(C)[C@@H](Cc4ccc(OC)c(O)c42)C3=CC1=O,32.8
5,COc1ccc2c(c1C(=O)O)-c1c3c(c(OC)c4c1[C@H](C2)NCC4)OCO3 [CASSYTHIC ACID],2.48
6,COc1cc2c(cc1O)C[C@@H]1NCCc3c(OC)c4c(c-2c31)OCO4 [CASSYTHINE],0.09
7,COc1cc2c(cc1OC)-c1c3c(cc4c1[C@H](C2)N(C)CC4)OCO3 [DICENTRINE],0.08
8,COc1cc2c(cc1O)C(=O)c1nccc3c(OC)c4c(c-2c13)OCO4 [ISOFILIFORMINE],32
9,COc1cc(-c2oc3cc(O)cc(O)c3c(=O)c2O[C@@H]2O[C@H](CO[C@@H]3O[C@@H](C)[C@H](O)[C@@H](O)[C@H]3O)[C@@H](O)[C@H](O)[C@H]2O)ccc1O [NARCISSIN],16.8
10,CN1CCc2cc3c(c4c2[C@@H]1Cc1cc2c(cc1-4)OCO2)OCO3 [NEOLITSINE],0.29
